pIC50: −log10 of the molar value. Activity calls are given as the source filed them. The rule behind the calls is not given here.
How the values were obtained:
[1] = AUMC in Sprague-Dawley rat at 12 mg/kg, IG measured HPLC analysis; assay type: ADME, organism-based; conditions: in vivo, po
T-24 [2] = assay: Induction of intracellular reactive oxygen species production in human T24 cells at 5 to 10 uM measured in presence of 30 uM z-VAD after 16 hrs by flow cytometry analysis; assay type: functional, cell-based; conditions: dose 5-10 µM
Method in brief: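 After 5-23 treatment (16 h), floating and adherent T24 cells pooled and loaded with DCFH-DA (final 10 μM) for 30 min at 37 °C in the dark. Cells washed, resuspended in PBS and read by flow cytometry; quantified by luminescence spectrometry as % of control. Runs with zVAD (30 μM) or Nec-1 (60 μM). Three parallel samples.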

[3] = Cmax in Sprague-Dawley rat at 6 mg/kg, IG measured HPLC analysis; assay type: ADME, organism-based; set-up: dose 6 mg/kg, route ig; conditions: in vivo, po
[4] = Tmax in Sprague-Dawley rat at 12 mg/kg, IG measured HPLC analysis; assay type: ADME, organism-based; conditions: in vivo, po
Method in brief: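 Fasted (12 h) male-unspecified Sprague-Dawley rats (250 ± 20 g), n = 6 per group. Single intragastric dose of suspension (2 mg mL−1 in Tween 80/0.9% NaCl 1.5:5 v/v). Orbital blood drawn at 0.5–48 h and plasma assayed by reversed-phase C18 HPLC-UV. One-compartment fit, weight 1.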

T-24 [5] = assay: Up-regulation of p-RIPK3 expression in human T24 cells at 7.5 to 10 uM measured after 16 hrs by Western blot analysis; assay type: functional, cell-based; conditions: dose 7.5-10 µM
T-24 [6] = assay: Induction of necroptosis in human T24 cells assessed as viable cells at 7.5 uM and measured by trypan blue exclusion assay; assay type: functional; conditions: read-out: Activity
Method in brief: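 T24 cells (2 × 10^5/well) exposed for 16 h with or without Nec-1 (60 μM), then stained with trypan blue. Viable and dead cells counted. Result given as % viable cells relative to untreated control.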

HepG2 = assay: Antiproliferative activity against human HepG2 cells measured after 48 hrs by MTT assay; assay type: functional, cell-based; conditions: HepG2, 48 h
Method in brief: (§1)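 Cells seeded 5 × 10^3 per well, grown overnight at 37 °C, then exposed to compound at final 1–40 μM (1, 2.5, 5, 7.5, 10, 12.5, 15, 20, 30, 40 μM) for the stated period. MTT added, 4 h at 37 °C, formazan dissolved in DMSO, absorbance read. IC50 = concentration killing 50% of cells relative to untreated control; mean ± S.D. of four independent experiments.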

T-24 [7] = assay: Antiproliferative activity against human T24 cells measured after 72 hrs by MTT assay; assay type: functional, cell-based; conditions: T-24, 72 h; method in brief: as §1
T-24 [8] = assay: Induction of apoptosis in human T24 cells assessed as increase in caspase-8 expression at 0 to 5 uM measured by Western blot analysis; assay type: functional, cell-based; conditions: dose 0-5 µM
Method in brief: (§2)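 Apoptosis-related proteins measured by Western blot in T24 lysates: 40 μg protein per lane by SDS-PAGE, PVDF transfer, primary and peroxidase-linked secondary antibodies, ECL detection, densitometry of gray values with β-actin as loading control.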

[9] = Half-life in Sprague-Dawley rat at 6 mg/kg, IG measured HPLC analysis; assay type: ADME, organism-based; conditions: in vivo, po
T-24 [10] = assay: Induction of apoptosis in human T24 cells assessed as apoptotic cells at 7.5 uM measured after 10 hrs by Annexin-V/FITC and propidium iodide staining based flow cytometry analysis; assay type: functional
Method in brief: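 T24 cells in 60 mm dishes treated 10 h at 37 °C, collected, PBS-washed, resuspended in binding buffer, stained with Annexin V-FITC and PI for 15 min at room temperature in the dark. At least 1 × 10^4 events per sample by flow cytometry; apoptotic cells = early (Annexin+/PI−) plus late (Annexin+/PI+). Triplicate experiments.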

T-24 [11] = assay: Induction of apoptosis in human T24 cells assessed as increase in Bax expression at 5 to 7.5 uM measured by Western blot analysis; assay type: functional, cell-based; conditions: dose 5-7.5 µM; method in brief: as §2
[12] = AUMC in Sprague-Dawley rat at 6 mg/kg, IG measured HPLC analysis; assay type: ADME, organism-based; conditions: in vivo, po
T-24 [13] = assay: Down-regulation of VEGFR-2 mRNA expression in human T24 cells at 5 to 10 uM measured by RT-PCR analysis; assay type: functional, cell-based; conditions: dose 5-10 µM
T-24 [14] = assay: Up-regulation of p-RIPK1 expression in human T24 cells at 7.5 to 10 uM measured after 16 hrs by Western blot analysis; assay type: functional, cell-based; conditions: dose 7.5-10 µM
T-24 [15] = assay: Up-regulation of MLKL mRNA expression in human T24 cells at 7.5 to 12.5 uM measured by RT-PCR analysis; assay type: functional, cell-based; conditions: dose 7.5-12.5 µM
Method in brief: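 Total T24 RNA extracted with TRIzol. RT-PCR normalized to GAPDH, relative expression by 2−ΔΔCt versus control. Incubation 16 h for RIPK1/RIPK3/MLKL. At least three independent experiments, each in triplicate.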

O=C(Nc1ccc(C(F)(F)F)cc1)Nc1cccc(CNc2nccnc2Cl)c1
AUMC [1]: 1494860 hr2.ng/ml | Activity (T-24 [2]): Active | Cmax [3]: 1.19 µg/mL | Tmax [4]: 12.4 h | Activity (T-24 [5]): Active | viability at 7.5 µM (T-24 [6]): 51% | pIC50 (HepG2): 5.30 | pIC50 (T-24 [7]): 5.45 | Activity (T-24 [8]): Active | half-life [9]: 6.56 h | Activity (T-24 [10]): 21.41% | Activity (T-24 [11]): Active | AUMC [12]: 606261 hr2.ng/ml | Activity (T-24 [13]): Active | Activity (T-24 [14]): Active | Activity (T-24 [15]): Active
